# Measurements collected from several papers.
# Read-out: cell growth or viability
Structure (SMILES),cell line,assay,setting,IC50
Cc1cc(=O)c(-c2ccc(Oc3cccc(Cl)c3)cc2)c(C)[nH]1,HEK293,,,> 10 µM
CC(=O)O[C@H](C)C(=O)CCCCCCC(=O)Nc1ccccc1,HEK293,XTT,,36.3 µM
O=C1NC(=NCc2cccs2)S/C1=C\c1ccc2ncccc2c1,SK-MEL-28,,,> 10 µM
Cc1[nH]c(C)c(-c2ccc(CCc3ccc(F)cc3F)cc2)c(=O)c1Br,HEK293,,,> 10 µM
C/C=C/C(=O)Nc1cc(Nc2nc(Nc3cnn(C)c3)c3sccc3n2)c(OC)cc1N(C)CCN(C)C,NCI-H1975,MTT,,3.07 µM
C=CC(=O)Nc1cccc(Nc2nc(Nc3ccc(OCCOC)cc3)ncc2F)c1,CNE2Z,,,6.33 µM
C=C(Cl)C(=O)Nc1cc(Nc2nc(N3CCSCC3)c3sccc3n2)c(OC)cc1N(C)CCN(C)C,NCI-H1975,MTT,,0.165 µM
CCCCCCCc1[nH]c2ccccc2c(=O)c1C,HEK293,,,> 10 µM
COC(=O)c1cc2ccc(O)cc2oc1=O,HEK293,MTT,36 h,> 20 µM
CC[C@@H](C)[C@H](N)C(=O)N1Cc2ccccc2C1,SET-2,ATP luminescence,,0.09 µM
C=CC(=O)N1CCC[C@@H](n2nc(-c3ccc(Oc4ccccc4)cc3)c3c(N)ncnc32)C1,TMD8,CCK-8,72 h,0.01 µM
Cn1nnc2c(Cl)ncn2c1=O,T98G,resazurin,7 days,60 µM
C=C(Cl)C(=O)Nc1cc(Nc2nc(N3CCc4sccc4C3)c3sccc3n2)c(OC)cc1N(C)CCN(C)C,NCI-H1975,MTT,,0.087 µM
Cc1[nH]c(C)c(-c2ccc(-c3ccc(Cl)cc3)nc2)c(=O)c1Cl,HEK293,,,> 10 µM
CCCCN(CCCC)C(=O)c1ncn2c(=O)n(C)nnc12,T98G,resazurin,7 days,140 µM
C=C(Cl)C(=O)Nc1cc(Nc2nc(Nc3cnn(C)c3)c3sccc3n2)c(OC)cc1N(C)CCN(C)C,NCI-H1975,MTT,,0.023 µM
COc1ccc(CCc2ccc(-c3c(C)[nH]c(C)c(Cl)c3=O)cc2)cc1,HEK293,,,> 10 µM
C=CC(=O)Nc1cc(Nc2nc(N3CCc4sccc4C3)c3cccnc3n2)c(OC)cc1N(C)CCN(C)C,NCI-H1975,MTT,,0.596 µM
COc1cc(Nc2nccc(-c3cnn4nc(OC)ccc34)n2)cc(C(F)(F)F)c1,MKN-1,ATP luminescence,,0.58 µM
CCCCCCCCc1c(C)[nH]c(C)c(Cl)c1=O,HEK293,,,> 10 µM
C=CC(=O)Nc1cc(Nc2nc(N3CCc4sccc4C3)c3cccnc3n2)c(OC)cc1N1CCN(C(C)=O)CC1,NCI-H1975,MTT,,0.694 µM
Cc1[nH]c(C)c(-c2ccc(-c3cccc(C(F)(F)F)c3)nc2)c(=O)c1Br,HEK293,,,> 10 µM
COc1ccc2oc(=O)cc(CCl)c2c1,HEK293,MTT,36 h,> 20 µM
COc1cc(N(C)CCN(C)C)c(NC(=O)/C=C/C(C)C)cc1Nc1nc(N2CCc3sccc3C2)c2sccc2n1,NCI-H1975,MTT,,15.6 µM
Cc1cc2nc(-c3ccc(C(=O)NC4CCN(Cc5ccccc5)CC4)s3)[nH]c2cc1C,HEK293,,,> 10 µM
